In paper PMC4433875 (European journal of medicinal chemistry, 2015):
One block for each compound: values may come before it.

How the values were obtained:
[1] = tested on: triple-negative human breast cancer cell line MDA-MB-468; test: XTT cell killing assay, MDA-MB-468; format: cell-based; settings: growth inhibition
How it was run: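 MDA-MB-468 cells were grown in low-glucose DMEM with 10% FBS and 1% penicillin-streptomycin and plated one day before dosing. They received a four-day drug treatment, with the XTT proliferation kit read on day 6 after drug addition. Triplicate sets were compiled to give dose-dependent cytotoxicity.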

[2] = tested on: HeLa cells stably expressing DR-GFP; test: I-SceI inducible gene conversion; format: cell-based, human; settings: 10 or 20 µM, 24 hours, flow cytometry
How it was run: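 HeLa cells carrying stably integrated DR-GFP, selected with 2 µg/mL puromycin, were transfected with the I-SceI expression vector pCBASce for 24 h to induce DSBs. Cells were then exposed to DMSO or 10 or 20 µM test compound for another 24 h, trypsinized and analysed by flow cytometry for the percentage of GFP-positive cells. Three independent experiments, means±SD.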

RAD51 = biological target: T1, RAD51 (Homo sapiens, UniProt Q06609); test: Multimer formation assay; format: biochemical; settings: RAD51:IBR120 1:10 molar ratio, vs DMSO
T1 sequence (Q06609 1-339): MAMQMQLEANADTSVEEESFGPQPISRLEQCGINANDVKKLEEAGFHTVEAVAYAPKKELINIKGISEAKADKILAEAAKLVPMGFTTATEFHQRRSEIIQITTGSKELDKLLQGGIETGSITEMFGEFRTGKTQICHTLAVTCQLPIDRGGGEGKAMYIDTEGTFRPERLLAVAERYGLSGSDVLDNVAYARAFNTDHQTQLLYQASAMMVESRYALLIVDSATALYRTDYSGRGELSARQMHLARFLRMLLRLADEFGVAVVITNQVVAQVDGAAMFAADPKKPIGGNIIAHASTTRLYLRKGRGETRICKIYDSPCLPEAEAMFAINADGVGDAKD
How it was run: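 RAD51 (3.2 µg) was incubated with test compound (1:10 molar ratio) for 15 min at 37°C. Buffer was added (50mM triethanolamine-HCl pH7.5, 0.5mM Mg(OAc)2, 1mM DTT, 2mM ATP, 100 µg/ml BSA) and incubation continued 15 min. The mixture was run on a Superdex 200 gel filtration column equilibrated in the same buffer. Fractions were dot-blotted on PVDF and probed with anti-RAD51 mAb 14B4.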

[3] = tested on: panel of cancer cell lines; test: XTT assay, panel of cancer cell lines; format: cell-based, human
[4] = tested on: most tested cancer cell lines; settings: read-out: IC50 values for most tested cancer cell lines; original IBR2; cited from earlier work

Compound: O=S(=O)(Cc1ccccc1)N1CC=Cc2ccccc2[C@@H]1c1c[nH]c2ccccc12 [IBR115]
change of activity on increasing the central ring size from six to seven [1]: minimal change of activity

Compound: O=S(=O)(Cc1ccccc1)N1CC=Cc2ccccc2[C@H]1c1c[nH]c2ccccc12 [IBR116]
change of activity on increasing the central ring size from six to seven [1]: almost complete loss of function

Compound: O=S(=O)(Cc1ccccc1)N1CCc2ccccc2[C@@H]1c1n[nH]c2ccccc12 [IBR117, (R)-1-(1H-Indazol-3-yl)-2-phenylmethanesulfonyl-1,2,3,4-tetrahydro-isoquinoline]
fold increase in activity compared to parental compound IBR2 [1]: 1.6~2.4 fold

RAD51 multimerization (gel filtration elution profile) (RAD51): can inhibit RAD51 multimerization | IC50 ([3]; Homo sapiens, read-out: IC50 values in most tested cancer cell lines): 3 to 5 µM
Compound: O=S(=O)(Cc1ccccc1)N1Cc2ccccc2[C@@H]1c1c[nH]c2ccccc12 [IBR120, (R)-3-(2-(benzylsulfonyl)isoindolin-1-yl)-1H-indole]
HR frequency (GFP positive population) [2]: significantly reduced | difference between the IC50 values in normal and cancer cells ([3]; normal MCF10A vs cancer cell lines): Approximately 10 fold

Compound: O=S(=O)(Cc1ccccc1)N1C=Cc2ccccc2C1c1c[nH]c2ccccc12 (centres unmarked) [IBR2]
IC50 [4]: 12 to 20 µM
